Source: PubChem
An excerpt weighted towards active compounds, which were near 11% of everything screened.
S1P1 ag pot: agonists and agonism potentiators of human S1P1 receptor | P21453 | activation, % at 9.5 µM | hit rate 0.57% among 56,000 | S1P1 CRE-bla cells, forskolin, beta-lactamase FRET, potentiator mode; S1P1 agonist co-added at EC20, 2 nM; 100% = saturating reference agonist, 0% = basal;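 active = activation above a cutoff set at the mean activation of all tested compounds plus 3 SD, cut at about 54% in these data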;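 also: forskolin at 4 µM as EC80 and the EC20 agonist is SEW2871; 100% = SEW2871 at its EC100 plus forskolin at EC80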
M1 antag: blocks the rat M1 muscarinic receptor response to acetylcholine; P08482; CHO-M1 cells, Fluo-4 calcium, ACh EC80 antagonist mode; hits give low values; B-score at 10 µM; hit rate 3.4% among 64,000;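 active = calcium fluorescence response, raw or row-and-column corrected B-score, differing from the plate sample mean either way at a set confidence level, mostly lower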
M1 agonist: activates the M1 muscarinic receptor. CHO-M1 cells, Fluo-4 calcium fluorescence, agonist mode; hits give high values. B-score at 10 µM. hit rate 3% among 64,000;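 active = fluorescence rise, raw or as B-score row- and column-corrected plate score, outside the 99.7% band of its plate's samples, either direction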
S1P3 ag: S1P3 (human) receptor agonism. Q99500. S1P3 NFAT-BLA reporter cells, FRET ratio; relative to 1 µM S1P, basal subtracted. activation, % at 4.5 µM. hit rate 0.1% among 60,000;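 active = activation above the screen-wide mean plus 3 SD, cut at about 4.5% in these data, passing the limit was not always enough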
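Benchmarks: high control 1 µM S1P / System: stable CHO line with human S1P3, Gα16, NFAT-BLA reporter / Dosing: single compound concentration, 4.5 µM final / Timing: 4 h compound at 37 °C, 2 h substrate at RT / Measured by: FRET β-lactamase substrate fluorescence, excitation 405 nm, 460/535 nm emission ratio, background-subtracted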
TNAP act DEA: human TNAP activation, intermediate phosphate acceptor. 64,000 tested, under 10 active. purified TNAP, CDP-star luminescence, 100 mM DEA, 30 min; hits give high values; scale: 0 levamisole-inhibited, 1 vehicle-only enzyme. P05186. activation factor at 20 µM;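 active = activation factor of at least 2 at 20 µM, relative to controls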
D1 mod: allosterically modulates the human D1 dopamine receptor; hit rate 5.9% among 58,000; AID 641; P21728; B-score at 10 µM; HEK293 D1, CRE-luciferase, dopamine EC30 potentiation; actives deviate in either direction;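 active = luminescence count or its row- and column-corrected plate score outside the 99.7% band of the plate's sample wells, on either side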
Target sequence (P21728 whole entry, looked up): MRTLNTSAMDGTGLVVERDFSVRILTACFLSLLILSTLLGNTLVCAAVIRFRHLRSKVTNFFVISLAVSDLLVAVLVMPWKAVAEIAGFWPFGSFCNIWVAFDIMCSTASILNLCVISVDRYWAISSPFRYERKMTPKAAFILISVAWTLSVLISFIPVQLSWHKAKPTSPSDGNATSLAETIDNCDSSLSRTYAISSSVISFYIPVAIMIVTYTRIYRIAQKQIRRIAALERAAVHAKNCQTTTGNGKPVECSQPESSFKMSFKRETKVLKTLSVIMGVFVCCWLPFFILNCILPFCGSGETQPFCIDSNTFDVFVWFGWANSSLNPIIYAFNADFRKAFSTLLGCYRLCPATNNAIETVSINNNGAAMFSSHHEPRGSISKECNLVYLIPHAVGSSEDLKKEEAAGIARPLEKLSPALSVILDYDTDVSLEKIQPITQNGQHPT
Active calls of the source: *; . = no result given.

SMILES | S1P1 ag pot | M1 antag | M1 agonist | S1P3 ag | TNAP act DEA | D1 mod
CC(=O)OC(C(=O)NC1CCCCC1)c1ccc(C#N)cc1 (stereo not given) | -15.2 | 0.271 | -0.0185 | -0.2 | 0.9 | -0.129
COC(=O)c1sc2nc(-c3ccco3)ccc2c1N | -10.6 | 1.02 | -0.332 | 1.3 | 1 | -3.19*
O=C(CSc1nc2ccccc2o1)Nc1ccc(N2CCOCC2)c(Cl)c1 | 118.8* | 0.826 | -0.881 | -1.7 | 1 | -0.369
O=c1oc2c(CN3CCCCC3)c(O)ccc2cc1-c1nc2ccccc2[nH]1 | 51.6 | -18.3* | 182* | -0.6 | 1.3 | -0.402
Cc1cccc(NC(=O)C2CCCN2S(=O)(=O)c2cccc3cccnc23)c1 (stereo not given) | 2.6 | 0.736* | 0.721 | -0.5 | 0.9 | 0.72
O=c1cc(N2CCN(c3ccccc3F)CC2)[nH]c(=O)n1-c1ccc(Br)cc1 | 2.2 | 0.348 | -2.63* | -1.1 | 1 | -2.24
COc1ccc(S(=O)(=O)Nc2cc(C)on2)cc1OC | 10.9 | 0.285 | -0.0105 | 0.4 | 0.9 | -2.8*
COc1ccc(OC)c2c1CCC2=O | -15.3 | 0.446 | -0.996 | -3.6 | 0.9 | .
Cc1noc(C)c1COc1ccc(C(=O)NCc2ccccn2)cc1 | -15.4 | -0.0555 | -0.731 | 0.4 | 0.9 | -0.0802
COC(=O)c1ccccc1NC(NC(=O)c1ccco1)C(=O)c1ccc(C)cc1 (stereo not given) | 5.8 | 1.28 | -0.135 | -1.9 | 0.9 | 1.06
O=C1c2ccccc2N(Cc2ccc(Cl)cc2)C2=NCCN12 | -34.9 | 0.717 | -0.0325 | 0.8 | 0.9 | 10.8*
CCO/C(C)=N/n1c2nc3ccccc3nc2c2c(=O)n(Cc3ccccc3Cl)c(C)nc21 | 5.0 | -0.172 | -0.156 | -1.1 | 0.9 | .
O=C(c1ccc2c3c(cccc13)CC2)N1CCN(c2ncccn2)CC1 | . | 0.207 | 1.31 | 0.0 | 0.8 | -0.0159
COc1cc(C2NC(=O)NC(C)=C2C(=O)OC2CCCCC2)cc(Br)c1O (stereo not given) | -22.4 | 0.422 | -0.96 | -0.6 | 0.9 | -4*
Cc1c(NC(=O)c2ccc(Br)o2)c(=O)n(-c2ccccc2)n1C | -18.3 | -0.0692 | -0.299 | -1.0 | 0.8 | -0.00409
CCCN1Cc2cccc(C(=O)Nc3ccc(OC)c(OC)c3)c2C1=O | -6.1 | -0.496 | -0.806 | -0.8 | 1 | 3.8*
Cn1c(C(=O)NCCCN2CCOCC2)cc2c(=O)n(C)c3ccccc3c21 | -24.2 | -0.344 | -0.365 | -1.1 | 0.8 | -0.304
O=C(Nc1nc2c(s1)CCCC2)c1ccc(Br)o1 | 7.4 | 0.72 | 0.667 | -0.8 | 0.9 | -0.887
CCN1CCN(C(c2cccs2)C(C)NC(=O)c2ccccc2F)CC1 (stereo not given) | -3.6 | -1.07 | 0.45 | 0.1 | 1 | -0.11
COc1ccc(Nc2nc(Nc3ccc(OC)cc3)nc(-n3[nH]c(=O)c(C)c3C)n2)cc1 | -102.7 | -2.81 | -0.414 | 17.4* | 0.9 | -0.613
CCCCCn1c(=O)[nH]c2cc(C(=O)NCCCN3CCC(C)CC3)ccc2c1=O | . | -1.35 | -0.272 | . | 0.9 | -2.22
S=c1[nH]nc(C23CC4CC(CC(C4)C2)C3)n1Cc1ccco1 | 0.7 | -1.51 | -0.0842 | -0.5 | 0.9 | -1.07
Cc1nnc(SCc2cc(=O)[nH]c(N3CCCCC3)n2)s1 | -37.4 | -0.0724 | -1.47 | -1.4 | 0.9 | 0.625
COc1ccc(C(=O)Cn2c(N3CCOCC3)nc3ccccc32)cc1OC | -3.1 | -0.669 | 0.083 | -0.9 | 1 | -2.98*
CCN1CCN(S(=O)(=O)c2ccc(S(=O)(=O)N(CC)Cc3ccccc3)cc2)CC1 | 6.0 | 0.64 | -0.231 | -1.2 | 1 | -0.968
SMILES | S1P1 ag pot | M1 antag | M1 agonist | S1P3 ag | TNAP act DEA | D1 mod
O=C(Cc1ccc(S(=O)(=O)N2CCOCC2)s1)NCC1CCCCC1 | 13.4 | 0.187 | -1.17 | 0.7 | 1 | -7.03*
COc1ccc(-c2cc3ccccc3n2CC(O)CN2CCOCC2)cc1 (stereo not given) | . | 0.051 | -0.415 | . | 1 | .
O=C(CSc1nnc(-c2csc3c2CCCC3)o1)Nc1ccccc1 | -0.2 | 0.0352 | 0.00632 | -1.4 | 1 | -2.28*
CC(=O)Oc1ccccc1C(=O)Oc1ccc(/C=N/n2cnnc2)cc1 | 43.9 | 0.208 | -1.04 | -0.2 | 0.9 | -3.3*
CC(=O)Nc1ccc2oc(-c3ccccc3Br)nc2c1 | 8.4 | 0.124 | -0.0513 | -1.1 | 0.9 | -2.83*
CCCCc1ccc(-c2ccc(C)cc2O)nc1 | -1.6 | 1.22 | -1.22 | -0.9 | 1.1 | -5.29*
COc1ccc2nc(NCCCNC(=O)c3cc(OC)c(OC)c(OC)c3)c(C#N)cc2c1 | -10.7 | -0.79 | 15.1* | -0.6 | 1.2 | 0.0944
COCCCNC(=O)CCS(=O)(=O)Cc1ccc(C)cc1 | 3.3 | 0.185 | -0.222 | -1.3 | 1 | 0.211
Cc1cc(C)n(-c2nc(NCCCO)c3c4c(sc3n2)CCCC4)n1 | -83.7 | -1.11 | 0.729 | 41.1* | 1.1 | 0.542
CC#CCCCC(=O)Nc1ccc(C(=O)O)cc1 | -7.2 | -0.922 | -1.38 | -0.3 | 0.8 | -3.09*
CCCCc1nc2sc3c(c2c(=O)[nH]1)CCC3 | -4.3 | -0.114 | -0.0802 | -0.6 | 1 | 0.95
CCOCCCNC(=O)C1CCN(C(=O)N(C)C)CC1 | -4.3 | 1.6 | -0.449 | 0.3 | 1 | -0.85
CCOC(=O)c1c(C)n(C)c2c(C)cc(O)c(OC(=O)CC)c12 | -15.2 | -0.135 | 0.252 | -0.4 | 0.9 | -0.606
COc1ccc(/C(O)=C2/C(=O)C(=O)N(CCN(C)C)C2c2ccc(OC)c(OC)c2)c(C)c1 (stereo not given) | 1.1 | 0.142 | -0.394 | -0.4 | 0.9 | -0.184
CCOC(=O)Cc1csc(NC(=O)COc2ccccc2)n1 | . | -1.02 | -1.4 | -1.2 | 0.9 | 0.0477
Cc1cccc(-n2ncc3c(NCCCn4ccnc4)ncnc32)c1 | -8.7 | -0.976 | 0.0798 | -1.1 | 0.9 | -4.11*
Cc1cc(NC(=O)CCC(=O)N(CCc2ccccc2)C(C(=O)NC2CCCC2)c2ccco2)no1 (stereo not given) | 14.4 | 2.43* | 1.26 | -1.0 | 0.9 | 0.185
CCOc1cccc(C(=O)Nc2nnc(-c3ccco3)s2)c1 | . | 0.769 | -0.275 | -1.0 | 0.9 | -3.66*
CCc1ccc2oc(-c3cc(N=Cc4cccc(OC)c4O)ccc3O)nc2c1 | -1.9 | 0.187 | -0.0412 | -1.1 | 0.9 | -5.61*
Cc1cc(C)n(-c2nc3ccccc3c(=O)n2OCCOc2ccccc2)n1 | 54.9 | 0.0281 | -0.251 | -0.3 | 0.9 | -0.142
COc1cc(C)nc(Oc2ccc(OCCOc3ccc(C)cc3)nn2)n1 | -13.9 | 0.151 | 0.484 | -3.9 | 1 | -1.05
CCOc1ccc(-n2cc(C(=O)Nc3cccc(C)n3)c3cc(OC)c(OC)cc3c2=O)cc1 | 9.9 | -0.0589 | 7.58* | -1.4 | 0.9 | -0.914
CCOC(=O)c1sc(NC(=O)CSc2nnc(-c3ccc(OC)cc3)n2CCOC)nc1C | -17.6 | -0.0111 | 0.0907 | -0.5 | 0.9 | 0.717
Fc1cccc(-c2cc3nc4c(c(N5CCN(c6cnccn6)CC5)n3n2)CCCC4)c1 | -9.4 | 0.00261 | 13.9* | -0.8 | 0.8 | 0.299
